From ChEMBL document CHEMBL1145203, “Synthesis of new benzoxazinone derivatives as neuropeptide Y5 antagonists for the treatment of obesity” (J Med Chem, 2005)

How the values were obtained:
[1] = biological target: T1, Neuropeptide Y receptor type 5 (Rattus norvegicus, UniProt Q63634); experiment: Inhibition of [125I]PYY binding to the rat NPY Y5 receptor in C6 cells; format: cell-based
T1 sequence (Q63634 whole entry): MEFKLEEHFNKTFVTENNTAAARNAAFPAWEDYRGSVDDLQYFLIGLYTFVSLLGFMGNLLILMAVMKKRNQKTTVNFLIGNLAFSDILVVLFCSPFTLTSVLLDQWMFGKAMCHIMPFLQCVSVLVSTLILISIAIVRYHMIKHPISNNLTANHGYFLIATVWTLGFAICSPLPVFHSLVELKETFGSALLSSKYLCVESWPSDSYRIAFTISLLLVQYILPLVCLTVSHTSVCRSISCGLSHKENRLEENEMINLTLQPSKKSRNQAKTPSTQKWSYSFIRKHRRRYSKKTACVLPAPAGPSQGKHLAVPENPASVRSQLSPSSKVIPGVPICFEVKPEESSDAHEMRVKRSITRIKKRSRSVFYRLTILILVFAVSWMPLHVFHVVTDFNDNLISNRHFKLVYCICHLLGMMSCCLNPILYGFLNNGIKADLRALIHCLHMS
How it was run: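 Radioligand [125I]-PYY 100 pM, incubated 2 h at 25 °C. Stopped with ice-cold buffer, filtered and washed, bound radioactivity counted. Nonspecific binding defined with 1 µM pNPY; triplicate.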

[2] = biological target: T2, Neuropeptide Y receptor type 5 (Rattus norvegicus) (UniProt Q63634); experiment: Inhibition of PYY effect on forskolin-stimulated cyclic AMP formation in C6 cells expressing rat NPY Y5 receptor; format: functional, cell-based; set-up: concentration or dose not given beside the values; conditions: concentration not given here
T2 sequence (whole entry): T1 sequence (Q63634 whole entry)
How it was run: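 C6 cells stably expressing rat NPY Y5, grown to 80% confluency in serum-free DMEM with L-glutamine, penicillin and streptomycin. Cells trypsinised 2 h before assay, about 50 000 cells/well. Compounds added with or without PYY; forskolin-stimulated cAMP measured after 30 min by FlashPlate with [125I]succinyl cAMP tracer. Expressed as % cAMP formation versus forskolin controls without PYY; three experiments in duplicate.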

| Compound | IC50 [1] | inhibition [2] |
| --- | --- | --- |
| COC(=O)c1ccccc1NC(=O)CN1CCC(N2C(=O)OCc3cc(C)ccc32)CC1 | > 1 µM |  |
| O=C(CN1CCC(N2C(=O)OCc3ccccc32)CC1)Nc1ccc(Cl)cc1 | 0.3 µM |  |
| CC(=O)c1ccc(NC(=O)CN2CCC(N3C(=O)OCc4cc(C)ccc43)CC2)cc1 | 0.026 µM | 89.4% |
| O=C(CN1CCC(N2C(=O)OCc3cc(Cl)ccc32)CC1)Nc1ccc(Oc2ccccc2)cc1 | 0.0607 µM | 99.2% |
| COC(=O)c1ccccc1NC(=O)CN1CCC(N2C(=O)OCc3ccccc32)CC1 | > 1 µM |  |
| N#Cc1ccc(NC(=O)CN2CCC(N3C(=O)OCc4cc(Cl)ccc43)CC2)cc1 | 0.199 µM | 91.5% |
| Cc1cccc2c1N(C1CCN(CC(=O)Nc3ccc4c(c3)-c3ccccc3C4=O)CC1)C(=O)OC2 | 0.05 µM | 93.8% |
| COC(=O)c1ccccc1NC(=O)CN1CCC(N2C(=O)OCc3cccc(C)c32)CC1 | > 1 µM |  |
| N#Cc1ccc(NC(=O)CN2CCC(N3C(=O)OCc4ccccc43)CC2)cc1 | 0.132 µM | 88.7% |
| Cc1ccc2c(c1)COC(=O)N2C1CCN(CC(=O)Nc2ccc(Oc3ccccc3)cc2)CC1 | 0.104 µM | 94.5% |
| CC(=O)c1ccc(NC(=O)CN2CCC(N3C(=O)OCc4ccccc43)CC2)cc1 | 0.0173 µM | 95.4% |
| CCn1c2ccccc2c2cc(NC(=O)CN3CCC(N4C(=O)OCc5c(Cl)cccc54)CC3)ccc21 |  | 83.4% |
| CCn1c2ccccc2c2cc(NC(=O)CN3CCC(N4C(=O)OCc5cc(Cl)ccc54)CC3)ccc21 | 0.1 µM | 99.3% |
| O=C(CN1CCC(N2C(=O)OCc3cc(F)ccc32)CC1)Nc1ccc2ncccc2c1 |  | 93.3% |
| O=C(CN1CCC(N2C(=O)OCc3cc(Cl)ccc32)CC1)Nc1ccc2c(c1)-c1ccccc1C2=O | 0.025 µM | 100% |
| O=C(CN1CCC(N2C(=O)OCc3cc(Cl)ccc32)CC1)Nc1ccc2c(c1)-c1ccccc1C2O (stereo not given) | 0.008 µM | 100% |
| COC(=O)c1ccccc1NC(=O)CN1CCC(N2C(=O)OCc3cc(Cl)ccc32)CC1 | > 1 µM |  |
| Cc1ccc2c(c1)COC(=O)N2C1CCN(CC(=O)Nc2ccc3c(c2)C(=O)c2ccccc2-3)CC1 | 0.0867 µM | 93.9% |
| Cn1c2ccccc2c2cc(NC(=O)CN3CCC(N4C(=O)OCc5ccccc54)CC3)ccc21 | 0.0096 µM | 88.7% |
| COc1cccc2c1N(C1CCN(CC(=O)Nc3ccc4oc5ccccc5c4c3)CC1)C(=O)OC2 | 0.0557 µM | 23.6% |

| Compound | IC50 [1] | inhibition [2] |
| --- | --- | --- |
| Cc1cccc2c1N(C1CCN(CC(=O)Nc3ccccc3C(=O)c3ccccc3)CC1)C(=O)OC2 | > 1 µM |  |
| O=C(CN1CCC(N2C(=O)OCc3ccccc32)CC1)Nc1ccc(Oc2ccccc2)cc1 | 0.02 µM | 100% |
| O=C(CN1CCC(N2C(=O)OCc3ccccc32)CC1)Nc1cccc2c1-c1ccccc1C2=O | 0.138 µM |  |
| O=C(CN1CCC(N2C(=O)OCc3cc(Cl)ccc32)CC1)Nc1ccc2ncccc2c1 | 0.148 µM | 71.9% |
| Cc1cccc2c1N(C1CCN(CC(=O)Nc3ccccc3)CC1)C(=O)OC2 | > 1 µM |  |
| O=C(CN1CCC(N2C(=O)OCc3ccccc32)CC1)Nc1ccccc1 | > 1 µM |  |
| CCn1c2ccccc2c2cc(NC(=O)CN3CCC(N4C(=O)OCc5cccc(OC)c54)CC3)ccc21 | 0.765 µM | 19.2% |
| CCn1c2ccccc2c2cc(NC(=O)CN3CCC(N4C(=O)OCc5cccc(C)c54)CC3)ccc21 | 0.05 µM | 96.9% |
| O=C(CN1CCC(N2C(=O)OCc3ccccc32)CC1)Nc1ccc2c(c1)-c1ccccc1C2=O | 0.0233 µM | 100% |
| O=C(CN1CCC(N2C(=O)OCc3cc(Cl)ccc32)CC1)Nc1ccc(C(=O)c2ccccc2)cc1 | 0.0112 µM | 97.4% |
| O=C(CN1CCC(N2C(=O)OCc3cc(Cl)ccc32)CC1)Nc1ccc(C2CCCCC2)cc1 | 0.112 µM | 98.4% |
| O=C(CN1CCC(N2C(=O)OCc3ccccc32)CC1)Nc1ccc2c(c1)C(=O)c1ccccc1-2 | > 1 µM |  |
| O=C(CN1CCC(N2C(=O)OCc3cc(Cl)ccc32)CC1)Nc1ccc2c(c1)C(=O)c1ccccc1-2 | 0.069 µM | 94% |
| O=C(CN1CCC(N2C(=O)OCc3cc(Cl)ccc32)CC1)Nc1ccccc1C(=O)c1ccccc1 | > 1 µM |  |
| Cc1cccc2c1N(C1CCN(CC(=O)Nc3ccc(C(=O)c4ccccc4)cc3)CC1)C(=O)OC2 | 0.0396 µM | 100% |
| O=C(CN1CCC(N2C(=O)OCc3ccccc32)CC1)Nc1ccccc1C(=O)c1ccccc1 | > 1 µM |  |
| CC(=O)c1ccc(NC(=O)CN2CCC(N3C(=O)OCc4cc(Cl)ccc43)CC2)cc1 | 0.021 µM | 99.9% |
| Cc1cccc2c1N(C1CCN(CC(=O)Nc3ccc(Cl)cc3)CC1)C(=O)OC2 | > 1 µM |  |
| Cc1cccc2c1N(C1CCN(CC(=O)Nc3ccc4c(c3)-c3ccccc3C4O)CC1)C(=O)OC2 (stereo not given) | 0.03 µM | 100% |
| O=C(CN1CCC(N2C(=O)OCc3ccccc32)CC1)Nc1ccc2c(c1)-c1ccccc1C2O (stereo not given) | 0.0087 µM | 96.1% |
